Source: ChEMBL document CHEMBL2331121, “Design, synthesis, and pharmacological characterization of N- and O-substituted 5,6,7,8-tetrahydro-4H-isoxazolo[4,5-d]azepin-3-ol analogues: novel 5-HT(2A)/5-HT(2C) receptor agonists with pro-cognitive properties” (J Med Chem, 2013)
pEC50, pKi: −log10 of the molar value. Active and inactive are the calls of the source. The calls are words filed in the database; no cut-off is given here.

What was measured:
Mus musculus [1] = assay: Procognitive effect in C57Bl/6J mouse assessed as distance traveled in the novel arm at 0.43 mg/kg, po administered 30 mins prior to acquisition trial measured after 24 hrs in presence of SB242084 (reference value: 37 +/-5.8%); format: functional
Outline: (§1)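 Male C57Bl/6J mice aged 8 weeks, two-trial place recognition Y-maze. 3 min acquisition with two arms open; 24 h ITI; 3 min retention with all three arms open. Drug given po 30 min before acquisition, vehicle 10% HP-βCD. SB242084 2.1 mg/kg co-administered where stated; doses as free base. Readouts are % distance, arm entries and time in each arm. Familiar arms pooled; one-way ANOVA.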

[2] = target: T1, 5-hydroxytryptamine receptor 2C (Rattus norvegicus) (UniProt P08909); assay: Displacement of [125I]-N-(p-I-Bn)-THAZ from 5HT2C receptor in rat midbrain membrane after 1 hr by scintillation counting analysis; format: cell membranes
T1 sequence (whole entry): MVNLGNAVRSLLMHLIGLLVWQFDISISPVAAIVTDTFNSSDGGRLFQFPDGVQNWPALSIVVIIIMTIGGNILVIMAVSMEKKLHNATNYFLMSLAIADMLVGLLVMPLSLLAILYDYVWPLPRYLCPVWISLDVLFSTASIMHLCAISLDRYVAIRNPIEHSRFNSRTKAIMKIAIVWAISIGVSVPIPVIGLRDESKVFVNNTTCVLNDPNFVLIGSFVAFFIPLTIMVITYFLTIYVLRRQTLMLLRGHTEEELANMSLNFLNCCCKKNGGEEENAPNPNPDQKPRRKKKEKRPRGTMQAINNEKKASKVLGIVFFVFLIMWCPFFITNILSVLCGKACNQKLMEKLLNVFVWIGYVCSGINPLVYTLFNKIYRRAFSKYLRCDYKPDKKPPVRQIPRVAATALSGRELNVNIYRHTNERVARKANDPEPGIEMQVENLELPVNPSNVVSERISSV

[3] = target: T2, 5-hydroxytryptamine receptor 2A (Homo sapiens, UniProt P28223); assay: Agonist activity at human 5HT2A receptor expressed in HEK293 cells assessed as accumulation of IP1 incubated for 1 hr at 37 degC followed by 15 mins at RT by TR-FRET assay relative to 5HT; format: functional, cell-based
Outline: (§2)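 Polyclonal HEK293 lines stably expressing human 5-HT2A (variant 1) or 5-HT2C (INI isoform), detached and suspended at 1 × 10⁷ cells/mL in HBSS with 20 mM HEPES, 1 mM CaCl₂, 1 mM MgCl₂, pH 7.4. Ligands in buffer with 40 mM LiCl. Incubated 1 h at 37 °C, then 15 min RT. IP1 read by HTRF 665/615 ratio. Triplicate, at least four times.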

Mus musculus [4] = assay: Procognitive effect in C57Bl/6J mouse assessed as number of novel arm entry at 0.43 mg/kg, po administered 30 mins prior to acquisition trial measured after 24 hrs in presence of SB242084; format: functional; outline: as §1
Homo sapiens = organism: Homo sapiens; assay: Selectivity ratio of EC50 for human 5HT2A receptor to EC50 for M1 muscarinic receptor (unknown origin) by FLIPR assay
[5] = target: T3, 5-hydroxytryptamine receptor 2C (Homo sapiens) (UniProt P28335); assay: Agonist activity at human 5HT2C receptor expressed in HEK293 cells assessed as accumulation of IP1 incubated for 1 hr at 37 degC followed by 15 mins at RT by TR-FRET assay relative to 5HT; format: functional, cell-based; outline: as §2
T3 sequence (whole entry): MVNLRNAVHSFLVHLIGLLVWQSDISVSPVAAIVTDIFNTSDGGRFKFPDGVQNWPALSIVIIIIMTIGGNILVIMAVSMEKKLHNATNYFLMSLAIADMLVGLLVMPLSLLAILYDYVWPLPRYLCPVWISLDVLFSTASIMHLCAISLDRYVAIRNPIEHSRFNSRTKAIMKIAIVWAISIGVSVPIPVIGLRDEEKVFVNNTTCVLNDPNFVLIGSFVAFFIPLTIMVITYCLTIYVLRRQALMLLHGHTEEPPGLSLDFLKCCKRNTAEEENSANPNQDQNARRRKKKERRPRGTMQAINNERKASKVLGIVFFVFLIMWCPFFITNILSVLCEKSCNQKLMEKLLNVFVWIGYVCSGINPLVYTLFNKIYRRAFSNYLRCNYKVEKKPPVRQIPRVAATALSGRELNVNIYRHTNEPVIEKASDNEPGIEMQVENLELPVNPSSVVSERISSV

[6] = target: T2, 5-hydroxytryptamine receptor 2A; assay: biochemical; format: cell-based, tsA201; conditions: read-out: Ki
[7] = target: T1, 5-hydroxytryptamine receptor 2C (Rattus norvegicus); assay: Displacement of [125I]-N-(p-I-Bn)-THAZ from 5HT2C in Sprague-Dawley rat hippocampal membrane at 100 uM after 40 mins by autoradiography; format: tissue-based; conditions: Hippocampus
Mus musculus [8] = assay: Procognitive effect in C57Bl/6J mouse assessed as number of familiar arm entry at 0.43 mg/kg, po administered 30 mins prior to acquisition trial measured after 24 hrs by Y-maze test; format: functional; outline: as §1
[9] = target: T2, 5-hydroxytryptamine receptor 2A; assay: Ratio of EC50 for human 5HT2A receptor by calcium fiux-based fluorescence assay to EC50 for 5HT2A by IP1 accumulation-based TR-FRET assay; format: functional
[10] = target: T2, 5-hydroxytryptamine receptor 2A; assay: Agonist activity at human 5HT2A receptor expressed in HEK293 cells assessed as induction of intracellular calcium release measured for 90 secs by fluorescence assay; format: functional, cell-based; conditions: read-out: EC50
Mus musculus [11] = assay: Procognitive effect in C57Bl/6J mouse assessed as distance traveled in the familiar arm at 0.43 mg/kg, po administered 30 mins prior to acquisition trial measured after 24 hrs by Y-maze test (Rvb =31.5 +/- 2.9%); format: functional; outline: as §1
Mus musculus [12] = assay: Procognitive effect in C57Bl/6J mouse assessed as number of novel arm entries at 0.43 mg/kg, po administered 30 mins prior to acquisition trial measured after 24 hrs by Y-maze test; format: functional; outline: as §1
[13] = target: T1, 5-hydroxytryptamine receptor 2C (Rattus norvegicus); assay: Displacement of [125I]-N-(p-I-Bn)-THAZ from 5HT2C receptor in Sprague-Dawley rat cortical membrane at 100 uM after 40 mins by autoradiography
[14] = target: T2, 5-hydroxytryptamine receptor 2A; assay: Agonist activity at human 5HT2A receptor expressed in HEK293 cells assessed as induction of intracellular calcium release by fluorescence assay relative to 5HT; format: functional, cell-based
Outline: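 Stable polyclonal 5-HT2A or 5-HT2C HEK293 cells seeded on poly-D-lysine plates (6 × 10⁴ cells/well). Next day loaded with Fluo-4/AM for 1 h at 37 °C in HBSS/20 mM HEPES/1 mM CaCl₂/1 mM MgCl₂/2.5 mM probenecid, pH 7.4. Fluorescence (485 ex/525 em) recorded before and up to 90 s after agonist. Response relative to 5-HT on the same plate. Duplicate, at least three times.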

[15] = target: T4, 5-hydroxytryptamine receptor 2C (Homo sapiens, UniProt P28335); assay: Agonist activity at human 5HT2C receptor expressed in HEK293 cells assessed as accumulation of IP1 incubated for 1 hr at 37 degC followed by 15 mins at RT by TR-FRET assay; format: functional, cell-based
T4 sequence (P28335 whole entry): T3 sequence (whole entry)

[16] = target: T1, 5-hydroxytryptamine receptor 2C (Rattus norvegicus); assay: Displacement of [125I]-N-(p-I-Bn)-THAZ from 5HT2C receptor in rat hippocampal membrane after 1 hr by scintillation counting analysis; format: cell membranes; conditions: Hippocampus
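Wherever pKi is given: radioligand displacement of [3H]ketanserin on membranes of tsA201 cells expressing the receptor, incubated 1 hr, bound radioactivity read by scintillation counting.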

T2 sequence (P28223 whole entry, canonical isoform): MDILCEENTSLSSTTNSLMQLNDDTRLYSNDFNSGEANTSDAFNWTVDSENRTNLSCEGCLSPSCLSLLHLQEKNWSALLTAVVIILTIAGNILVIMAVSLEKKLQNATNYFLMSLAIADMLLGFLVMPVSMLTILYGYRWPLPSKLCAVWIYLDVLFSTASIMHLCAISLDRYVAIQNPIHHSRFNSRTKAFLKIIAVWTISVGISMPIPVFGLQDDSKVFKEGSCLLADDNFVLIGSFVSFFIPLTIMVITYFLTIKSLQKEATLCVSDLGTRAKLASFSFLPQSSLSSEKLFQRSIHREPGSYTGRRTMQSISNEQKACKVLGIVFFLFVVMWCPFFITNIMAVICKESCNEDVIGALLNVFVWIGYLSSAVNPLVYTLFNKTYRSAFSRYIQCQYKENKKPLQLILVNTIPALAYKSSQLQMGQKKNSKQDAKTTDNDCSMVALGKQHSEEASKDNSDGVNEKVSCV

Question: For O=c1c2c(on1Cc1ccccc1)CCNCC2, which Activity (Mus musculus [1]) is on record?
Answer: The Activity was 34.7%.

Question: What about the Activity [2] of the same molecule?
Answer: Its Activity is “inactive”.

Question: And the Emax [3]?
Answer: Its Emax is 95%.

Question: What about the Activity (Mus musculus [4]) of the same molecule?
Answer: The Activity was 32.8%.

Question: And the Ratio EC50 (Homo sapiens)?
Answer: Its Ratio EC50 is 20.

Question: What about the Emax [5] of the same molecule?
Answer: Its Emax is 92%.

Question: And the pKi [6]?
Answer: The pKi was 5.06.

Question: And the Activity [7]?
Answer: Its Activity is “inactive”.

Question: What about the Activity (Mus musculus [8]) of the same molecule?
Answer: The Activity was 30.8%.

Question: And the Ratio EC50 [9]?
Answer: The Ratio EC50 was 2.

Question: What about the pEC50 [10] of the same molecule?
Answer: Its pEC50 is 6.26.

Question: What about the Activity (Mus musculus [11]) of the same molecule?
Answer: The Activity was 29.8%.

Question: And the Activity (Mus musculus [12])?
Answer: Its Activity is 38.5%.

Question: What about the Activity [13] of the same molecule?
Answer: The Activity was “Active”.

Question: And the Emax [14]?
Answer: Its Emax is 80%.

Question: What about the pEC50 [15] of the same molecule?
Answer: The pEC50 was 5.77.

Question: What about the Activity [16] of the same molecule?
Answer: Its Activity is “inactive”.
